Test results published in ChEMBL document CHEMBL5104216, “Fragment-Sized Thiazoles in Fragment-Based Drug Discovery Campaigns: Friend or Foe?” (ACS Med Chem Lett, 2022).

Legend:
[1] = target: Replicase polyprotein 1ab (Severe acute respiratory syndrome coronavirus 2) (UniProt P0DTD1); experiment: Inhibition of recombinant SARS-CoV-2 3CLpro expressed in Escherichia coli NiCo21(DE3) assessed as residual activity at 500 uM using DABCYL-KTSAVLQSGFRKME-EDANS as substrate preincubated for 30 mins followed by substrate addition and measured by FRET assay relative to control
Outline: (§1)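 Kinetic fluorescence read-out of cleavage of a FRET substrate carrying a DABCYL–EDANS pair. Compounds were tested at 500–625 μM, and <50% residual activity was taken as the activity threshold. To exclude false positives, absorbance at the excitation and emission wavelengths and autofluorescence of the compounds were measured.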

[2] = Redox activity of compound assessed as redox index at 100 uM in presence of 1 mM DTT measured by HRP-PR assay; type: physicochemical
Outline: (§2)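 H2O2 from redox cycling, with or without DTT, detected with horseradish peroxidase-phenol red (HRP-PR).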

[3] = target: UDP-N-acetylglucosamine 1-carboxyvinyltransferase (Escherichia coli K-12) (UniProt P0A749); experiment: Inhibition of recombinant Escherichia coli MurA assessed as residual activity at 500 uM using UDP-N-acetylglucosamine as substrate preincubated for 30 mins followed by substrate addition and measured by malachite green based colorimetric assay relative to control
UDP-N-acetylglucosamine 1-carboxyvinyltransferase (Escherichia coli K-12), sequence (P0A749 whole entry): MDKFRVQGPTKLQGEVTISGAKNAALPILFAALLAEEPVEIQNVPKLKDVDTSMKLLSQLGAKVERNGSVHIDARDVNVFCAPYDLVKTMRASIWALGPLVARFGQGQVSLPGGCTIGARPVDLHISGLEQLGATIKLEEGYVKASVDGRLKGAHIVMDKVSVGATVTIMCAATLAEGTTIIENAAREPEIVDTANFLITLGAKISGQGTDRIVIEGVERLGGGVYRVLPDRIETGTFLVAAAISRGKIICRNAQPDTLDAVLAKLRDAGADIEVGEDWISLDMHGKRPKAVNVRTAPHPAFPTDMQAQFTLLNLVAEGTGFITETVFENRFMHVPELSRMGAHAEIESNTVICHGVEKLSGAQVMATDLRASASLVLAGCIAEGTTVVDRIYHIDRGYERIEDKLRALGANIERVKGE
Outline: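 E. coli MurA at 500–625 μM with 30 min preincubation before substrate addition. Malachite green colorimetric read-out. Activity threshold was <50% residual activity.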

[4] = Redox activity of compound assessed as redox index at 10 uM measured by resazurin assay; type: physicochemical
Outline: (§3)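 Free radicals formed by redox cycling with DTT detected with resazurin by fluorimetric read-out. Spectral interference checked.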

[5] = target: Replicase polyprotein 1ab (Severe acute respiratory syndrome coronavirus 2) (UniProt P0DTD1); experiment: Inhibition of recombinant SARS-CoV-2 3CLpro expressed in Escherichia coli NiCo21(DE3) assessed as residual activity at 500 uM using DABCYL-KTSAVLQSGFRKME-EDANS as substrate preincubated for 30 mins in presence of 1mM DTT followed by substrate addition and measured by FRET assay relative to control; outline: as §1
[6] = Thiol reactivity of compound measured by TNB2- assay; type: physicochemical
Outline: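 Reactivity toward the thiol surrogate TNB2– in a nonproteinaceous setting without TCEP. Reversibility tested by adding TCEP and checking that absorbance was restored.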

[7] = target: UDP-N-acetylglucosamine 1-carboxyvinyltransferase (Escherichia coli K-12) (UniProt P0A749); experiment: Inhibition of recombinant Escherichia coli MurA assessed as residual activity at 500 uM using UDP-N-acetylglucosamine as substrate preincubated for 30 mins in presence of 1 mM DTT followed by substrate addition and measured by malachite green based colorimetric assay relative to control
[8] = Redox activity of compound assessed as redox index at 100 uM in presence of 100 uM TCEP measured by H2DCFDA assay; type: physicochemical
Outline: (§4)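 Reactive oxygen species, with or without the reducing agent TCEP, detected with the fluorescent probe H2DCFDA. Compound spectral interference (autofluorescence) checked under the assay conditions.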

[9] = Aqueous stability of the compound at pH 7.4 measured after 60 mins by spectrophotometric analysis; type: physicochemical; conditions: buffer, pH 7.4, 1 h
Outline: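 Followed by spectrophotometry as changes in the compound absorption spectrum over time in 50 mM Tris-HCl pH 7.4, 0.5 mM EDTA, read after 60 min in 96-well microplate format. Compounds with low absorbance were not evaluated.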

[10] = Redox activity of compound assessed as redox index at 100 uM measured by HRP-PR assay; type: physicochemical; outline: as §2
[11] = target: D-alanine--D-alanine ligase B (Escherichia coli K-12) (UniProt P07862); experiment: Inhibition of recombinant Escherichia coli DdlB assessed as residual activity at 500 uM using D-alanine as substrate incubated for 20 mins and measured by malachite green based colorimetric assay relative to control
Outline: (§5)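 Screened at 500–625 μM with malachite green colorimetric read-out. Activity threshold was <50% residual activity.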

[12] = Redox activity of compound assessed as redox index at 1 uM measured by resazurin assay; type: physicochemical; outline: as §3
[13] = system: Mycobacterium tuberculosis; experiment: Inhibition of Mycobacterium tuberculosis MetAP1a assessed as residual activity at 625 uM using L-methionine 7-amido-4-methylcoumarin as fluorogenic substrate and measured by fluorescence based assay
Outline: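 Kinetic fluorescence assay in which the enzyme hydrolyses L-methionine 7-amido-4-methylcoumarin to fluorescent 7-amino-4-methylcoumarin. Compounds were tested at 500–625 μM, and activity was called at <50% residual activity. Spectral interference was checked by measuring absorbance at the excitation and emission wavelengths and compound autofluorescence.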

[14] = target: UDP-N-acetylglucosamine 1-carboxyvinyltransferase (Escherichia coli K-12) (UniProt P0A749); experiment: Inhibition of recombinant Escherichia coli MurA assessed as residual activity at 500 uM using UDP-N-acetylglucosamine as substrate and measured by malachite green based colorimetric assay relative to control; outline: as §5
[15] = Redox activity of compound assessed as redox index at 100 uM measured by H2DCFDA assay; type: physicochemical; outline: as §4

With `N#Cc1cnc(NC(=O)C(=O)O)s1` the Activity [1] was 104%, the Activity_index [2] was 1 and the Activity [3] was 90.6%. For the same compound, the Activity_index [4] was 0.9, the Activity [5] was 97.6% and the Activity [6] was “Active”. The Activity [7] was 114%, the Activity_index [8] was 0.7 and the Stability [9] was “Stable”. It also gave an Activity_index [10] of 1, an Activity [11] of 105% and an Activity_index [12] of 0.9. It also gave an Activity [13] of 150%, an Activity [14] of 112% and an Activity_index [15] of 0.9.

`Nc1ncc(Br)s1` showed an Activity [1] of 42.5%, an Activity_index [2] of 1 and an Activity [3] of 9%. The Activity_index [4] was 1.1, the Activity [5] was 79.4% and the Activity [6] was “Active”. The Activity [7] was 100%, the Activity_index [8] was 1.5 and the Stability [9] was “Stable”. For the same compound, the Activity_index [10] was 1, the Activity [11] was 91% and the Activity_index [12] was 0.9. The Activity [13] was 156%, the Activity [14] was 21.1% and the Activity_index [15] was 1.6.

With `N#Cc1cnc(N)s1` the Activity [1] was 1.1%, the Activity_index [2] was 1 and the Activity [3] was 6.1%. For the same compound, the Activity_index [4] was 1.2, the Activity [5] was 74.1% and the Activity [6] was “Active”. The Activity [7] was 102%, the Activity_index [8] was 0.8 and the Stability [9] was “Stable”. It also gave an Activity_index [10] of 1, an Activity [11] of 91% and an Activity_index [12] of 0.9. The Activity [13] was 90.8%, the Activity [14] was 18.9% and the Activity_index [15] was 1.

Compound `CCOC(=O)c1csc(N)n1` has an Activity [1] of 18.9%, an Activity_index [2] of 1 and an Activity [3] of 9%. For the same compound, the Activity_index [4] was 1, the Activity [5] was 76.3% and the Activity [6] was “Active”. For the same compound, the Activity [7] was 105%, the Activity_index [8] was 0.7 and the Stability [9] was “Stable”. For the same compound, the Activity_index [10] was 0.8, the Activity [11] was 89% and the Activity_index [12] was 0.9. For the same compound, the Activity [13] was 93.7%, the Activity [14] was 18.6% and the Activity_index [15] was 1.1.

In the case of `O=C(O)c1csc(-c2ccc(F)cc2)n1`, the Activity [1] is reported as 82.6%, the Activity_index [2] is reported as 1 and the Activity [3] is reported as 12.8%. For the same compound, the Activity_index [4] was 0.9, the Activity [5] was 88.1% and the Activity [6] was “Active”. The Activity [7] was 90%, the Activity_index [8] was 0.8 and the Stability [9] was “Stable”. It also gave an Activity_index [10] of 0.8, an Activity [11] of 94% and an Activity_index [12] of 0.9. It also gave an Activity [13] of 141%, an Activity [14] of 58.7% and an Activity_index [15] of 1.1.

For `O=C(O)c1csc(Nc2cccc3ncccc23)n1`, the Activity [1] was 42.7%, the Activity_index [2] was 1 and the Activity [3] was 0%. For the same compound, the Activity_index [4] was 2.4, the Activity [5] was 41.2% and the Activity [6] was “Active”. The Activity [7] was 80.9%, the Activity_index [8] was 1.6 and the Stability [9] was “Stable”. The Activity_index [10] was 1, the Activity [11] was 82% and the Activity_index [12] was 1. For the same compound, the Activity [13] was 36.8%, the Activity [14] was 1.4% and the Activity_index [15] was 1.3.

`O=C(O)C(=O)Nc1ncc(Br)s1` showed an Activity [1] of 62.2%, an Activity_index [2] of 1 and an Activity [3] of 1.2%. The Activity_index [4] was 0.9, the Activity [5] was 82.8% and the Activity [6] was “Active”. For the same compound, the Activity [7] was 112%, the Activity_index [8] was 1.2 and the Stability [9] was “Stable”. It also gave an Activity_index [10] of 1, an Activity [11] of 94% and an Activity_index [12] of 0.9. The Activity [13] was 28.9%, the Activity [14] was 11.3% and the Activity_index [15] was 1.
